One assay has as its target T1, Neuropeptide S receptor (Mus musculus, UniProt Q8BZP8).
T1 sequence (Q8BZP8 whole entry): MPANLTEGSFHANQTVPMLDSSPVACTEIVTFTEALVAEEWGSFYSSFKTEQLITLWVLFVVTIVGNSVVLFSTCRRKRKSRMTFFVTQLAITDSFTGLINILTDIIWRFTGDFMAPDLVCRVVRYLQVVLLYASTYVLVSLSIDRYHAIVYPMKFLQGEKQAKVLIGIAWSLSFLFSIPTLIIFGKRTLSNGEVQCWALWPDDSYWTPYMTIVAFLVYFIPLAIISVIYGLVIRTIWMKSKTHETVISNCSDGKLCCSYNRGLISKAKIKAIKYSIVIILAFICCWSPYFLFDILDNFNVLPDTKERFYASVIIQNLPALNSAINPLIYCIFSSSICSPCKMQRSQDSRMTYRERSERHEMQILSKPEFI
Nature of the assay: Agonist activity at mouse recombinant NPS receptor expressed in HEK293 cells assessed as intracellular calcium mobilization. Format: functional, cell-based. Put shortly:
(§1)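 HEK293 cells stably expressing mouse NPSR, kept in DMEM with 10% FBS, 2 mM L-glutamine and hygromycin (100 mg/L), were seeded at 50 000 cells/well. Next day they were loaded with Fluo-4 AM (3 µmol), probenecid (2.5 mmol) and 0.01% pluronic acid for 30 min at 37 °C. Agonist dilutions in HBSS/HEPES with 0.02% BSA were added, and FlexStation II fluorescence was read at 22 °C.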
A general note: Calcium assays in cells follow changes in intracellular calcium, usually with a dye or a luminescent sensor.

For assay [1], the target named is T2, Neuropeptide S receptor (Mus musculus) (UniProt Q8BZP8).
T2 sequence (whole entry): T1 sequence (Q8BZP8 whole entry)
Nature of the assay: Agonist activity at mouse recombinant NPS receptor expressed in HEK293 cells assessed as intracellular calcium mobilization relative to baseline. Format: functional, cell-based. A digest of the protocol: as §1

Non-standard residues stand in square brackets, D forms with d. Residues, ends and D or L forms follow the SMILES beside them. Phe(4-CF3) = N[C@@H](Cc1ccc(C(F)(F)F)cc1)C(=O)O; Bip = N[C@@H](Cc1ccc(-c2ccccc2)cc1)C(=O)O; Phe(4-Br) = N[C@@H](Cc1ccc(Br)cc1)C(=O)O; Phe(4-CN) = N#Cc1ccc(C[C@H](N)C(=O)O)cc1; Phe(4-Cl) = N[C@@H](Cc1ccc(Cl)cc1)C(=O)O; Phe(4-F) = N[C@@H](Cc1ccc(F)cc1)C(=O)O; Phe(4-I) = N[C@@H](Cc1ccc(I)cc1)C(=O)O; 1Nal = N[C@@H](Cc1cccc2ccccc12)C(=O)O; Atc(2S) = N[C@@]1(C(=O)O)CCc2ccccc2C1; Phe(2-Me) = Cc1ccccc1C[C@H](N)C(=O)O; Cha = N[C@@H](CC1CCCCC1)C(=O)O; Aic = NC1(C(=O)O)Cc2ccccc2C1; Nphe = O=C(O)CNCc1ccccc1

`CSCC[C@H](NC(=O)CNC(=O)[C@@H](NC(=O)CNC(=O)[C@@H](NC(=O)CNC(=O)[C@H](CC(N)=O)NC(=O)[C@H](CCCNC(=N)N)NC(=O)[C@H](Cc1cccc2ccccc12)NC(=O)[C@@H](N)CO)C(C)C)[C@@H](C)O)C(=O)N[C@@H](CCCCN)C(=O)N[C@@H](CCCCN)C(=O)N[C@H](C(=O)N[C@@H](CO)C(=O)N[C@@H](Cc1ccccc1)C(=O)N[C@@H](CCC(N)=O)C(=O)N[C@@H](CCCNC(=N)N)C(=O)N[C@@H](C)C(=O)N[C@@H](CCCCN)C(=O)N[C@@H](CO)C(=O)O)[C@@H](C)O` (H-S[1Nal]RNGVGTGMKKTSFQRAKS-OH): the half-maximal effective concentration (EC50) (in general, the midpoint of the concentration-response curve) at Neuropeptide S receptor is 1.95 nM. In assay [1], the Emax (usually the maximal effect, on the per cent scale that the assay sets) was 232%.

Take `CSCC[C@H](NC(=O)CNC(=O)[C@@H](NC(=O)CNC(=O)[C@@H](NC(=O)CNC(=O)[C@H](CC(N)=O)NC(=O)[C@H](CCCNC(=N)N)NC(=O)C1(NC(=O)[C@@H](N)CO)Cc2ccccc2C1)C(C)C)[C@@H](C)O)C(=O)N[C@@H](CCCCN)C(=O)N[C@@H](CCCCN)C(=O)N[C@H](C(=O)N[C@@H](CO)C(=O)N[C@@H](Cc1ccccc1)C(=O)N[C@@H](CCC(N)=O)C(=O)N[C@@H](CCCNC(=N)N)C(=O)N[C@@H](C)C(=O)N[C@@H](CCCCN)C(=O)N[C@@H](CO)C(=O)O)[C@@H](C)O` (H-S[Aic]RNGVGTGMKKTSFQRAKS-OH): on Neuropeptide S receptor, the EC50 was 33.9 nM. In addition, in assay [1], the Emax turned out to be 211%.

In the case of `CSCC[C@H](NC(=O)CNC(=O)[C@@H](NC(=O)CNC(=O)[C@@H](NC(=O)CNC(=O)[C@H](CC(N)=O)NC(=O)[C@H](CCCNC(=N)N)NC(=O)[C@]1(NC(=O)[C@@H](N)CO)CCc2ccccc2C1)C(C)C)[C@@H](C)O)C(=O)N[C@@H](CCCCN)C(=O)N[C@@H](CCCCN)C(=O)N[C@H](C(=O)N[C@@H](CO)C(=O)N[C@@H](Cc1ccccc1)C(=O)N[C@@H](CCC(N)=O)C(=O)N[C@@H](CCCNC(=N)N)C(=O)N[C@@H](C)C(=O)N[C@@H](CCCCN)C(=O)N[C@@H](CO)C(=O)O)[C@@H](C)O` (H-S[Atc(2S)]RNGVGTGMKKTSFQRAKS-OH), the concentration for a half-maximal effect (EC50) on Neuropeptide S receptor is 11.2 nM. The maximal effect (Emax) in assay [1] was 257%.

With `CSCC[C@H](NC(=O)CNC(=O)[C@@H](NC(=O)CNC(=O)[C@@H](NC(=O)CNC(=O)[C@H](CC(N)=O)NC(=O)[C@H](CCCNC(=N)N)NC(=O)[C@H](Cc1ccc(-c2ccccc2)cc1)NC(=O)[C@@H](N)CO)C(C)C)[C@@H](C)O)C(=O)N[C@@H](CCCCN)C(=O)N[C@@H](CCCCN)C(=O)N[C@H](C(=O)N[C@@H](CO)C(=O)N[C@@H](Cc1ccccc1)C(=O)N[C@@H](CCC(N)=O)C(=O)N[C@@H](CCCNC(=N)N)C(=O)N[C@@H](C)C(=O)N[C@@H](CCCCN)C(=O)N[C@@H](CO)C(=O)O)[C@@H](C)O` (H-S[Bip]RNGVGTGMKKTSFQRAKS-OH), the half-maximal effective concentration (EC50) at Neuropeptide S receptor is 20 nM. Further, the Emax in assay [1] is 170%.

Turning to `CSCC[C@H](NC(=O)CNC(=O)[C@@H](NC(=O)CNC(=O)[C@@H](NC(=O)CNC(=O)[C@H](CC(N)=O)NC(=O)[C@H](CCCNC(=N)N)NC(=O)[C@H](CC1CCCCC1)NC(=O)[C@@H](N)CO)C(C)C)[C@@H](C)O)C(=O)N[C@@H](CCCCN)C(=O)N[C@@H](CCCCN)C(=O)N[C@H](C(=O)N[C@@H](CO)C(=O)N[C@@H](Cc1ccccc1)C(=O)N[C@@H](CCC(N)=O)C(=O)N[C@@H](CCCNC(=N)N)C(=O)N[C@@H](C)C(=O)N[C@@H](CCCCN)C(=O)N[C@@H](CO)C(=O)O)[C@@H](C)O` (H-S[Cha]RNGVGTGMKKTSFQRAKS-OH), on Neuropeptide S receptor, the EC50 was 1.35 nM. Further, in assay [1], the maximum response (Emax) is 221%.

As for `CSCC[C@H](NC(=O)CNC(=O)[C@@H](NC(=O)CNC(=O)[C@@H](NC(=O)CNC(=O)[C@H](CC(N)=O)NC(=O)[C@H](CCCNC(=N)N)NC(=O)CN(Cc1ccccc1)C(=O)[C@@H](N)CO)C(C)C)[C@@H](C)O)C(=O)N[C@@H](CCCCN)C(=O)N[C@@H](CCCCN)C(=O)N[C@H](C(=O)N[C@@H](CO)C(=O)N[C@@H](Cc1ccccc1)C(=O)N[C@@H](CCC(N)=O)C(=O)N[C@@H](CCCNC(=N)N)C(=O)N[C@@H](C)C(=O)N[C@@H](CCCCN)C(=O)N[C@@H](CO)C(=O)O)[C@@H](C)O` (H-S[Nphe]RNGVGTGMKKTSFQRAKS-OH), at Neuropeptide S receptor, the 50% effective concentration (EC50) is 15.5 nM. For the same compound, the maximal response (Emax) in assay [1] amounted to 246%.

`CSCC[C@H](NC(=O)CNC(=O)[C@@H](NC(=O)CNC(=O)[C@@H](NC(=O)CNC(=O)[C@H](CC(N)=O)NC(=O)[C@H](CCCNC(=N)N)NC(=O)[C@H](Cc1ccccc1C)NC(=O)[C@@H](N)CO)C(C)C)[C@@H](C)O)C(=O)N[C@@H](CCCCN)C(=O)N[C@@H](CCCCN)C(=O)N[C@H](C(=O)N[C@@H](CO)C(=O)N[C@@H](Cc1ccccc1)C(=O)N[C@@H](CCC(N)=O)C(=O)N[C@@H](CCCNC(=N)N)C(=O)N[C@@H](C)C(=O)N[C@@H](CCCCN)C(=O)N[C@@H](CO)C(=O)O)[C@@H](C)O` (H-S[Phe(2-Me)]RNGVGTGMKKTSFQRAKS-OH): the EC50 at Neuropeptide S receptor is 1.86 nM. In addition, the maximal response (Emax) in assay [1] came out at 222%.

Consider `CSCC[C@H](NC(=O)CNC(=O)[C@@H](NC(=O)CNC(=O)[C@@H](NC(=O)CNC(=O)[C@H](CC(N)=O)NC(=O)[C@H](CCCNC(=N)N)NC(=O)[C@H](Cc1ccc(Br)cc1)NC(=O)[C@@H](N)CO)C(C)C)[C@@H](C)O)C(=O)N[C@@H](CCCCN)C(=O)N[C@@H](CCCCN)C(=O)N[C@H](C(=O)N[C@@H](CO)C(=O)N[C@@H](Cc1ccccc1)C(=O)N[C@@H](CCC(N)=O)C(=O)N[C@@H](CCCNC(=N)N)C(=O)N[C@@H](C)C(=O)N[C@@H](CCCCN)C(=O)N[C@@H](CO)C(=O)O)[C@@H](C)O` (H-S[Phe(4-Br)]RNGVGTGMKKTSFQRAKS-OH), for which the EC50 on Neuropeptide S receptor is 0.646 nM. In addition, the Emax in assay [1] turned out to be 309%.

Regarding `CSCC[C@H](NC(=O)CNC(=O)[C@@H](NC(=O)CNC(=O)[C@@H](NC(=O)CNC(=O)[C@H](CC(N)=O)NC(=O)[C@H](CCCNC(=N)N)NC(=O)[C@H](Cc1ccc(C(F)(F)F)cc1)NC(=O)[C@@H](N)CO)C(C)C)[C@@H](C)O)C(=O)N[C@@H](CCCCN)C(=O)N[C@@H](CCCCN)C(=O)N[C@H](C(=O)N[C@@H](CO)C(=O)N[C@@H](Cc1ccccc1)C(=O)N[C@@H](CCC(N)=O)C(=O)N[C@@H](CCCNC(=N)N)C(=O)N[C@@H](C)C(=O)N[C@@H](CCCCN)C(=O)N[C@@H](CO)C(=O)O)[C@@H](C)O` (H-S[Phe(4-CF3)]RNGVGTGMKKTSFQRAKS-OH), on Neuropeptide S receptor, the EC50 was 2.57 nM. Moreover, the Emax in assay [1] was 286%.

For the compound `CSCC[C@H](NC(=O)CNC(=O)[C@@H](NC(=O)CNC(=O)[C@@H](NC(=O)CNC(=O)[C@H](CC(N)=O)NC(=O)[C@H](CCCNC(=N)N)NC(=O)[C@H](Cc1ccc(C#N)cc1)NC(=O)[C@@H](N)CO)C(C)C)[C@@H](C)O)C(=O)N[C@@H](CCCCN)C(=O)N[C@@H](CCCCN)C(=O)N[C@H](C(=O)N[C@@H](CO)C(=O)N[C@@H](Cc1ccccc1)C(=O)N[C@@H](CCC(N)=O)C(=O)N[C@@H](CCCNC(=N)N)C(=O)N[C@@H](C)C(=O)N[C@@H](CCCCN)C(=O)N[C@@H](CO)C(=O)O)[C@@H](C)O` (H-S[Phe(4-CN)]RNGVGTGMKKTSFQRAKS-OH), the concentration for a half-maximal effect (EC50) at Neuropeptide S receptor is 3.31 nM. Also, in assay [1], the maximum response (Emax) came to 296%.

For the compound `CSCC[C@H](NC(=O)CNC(=O)[C@@H](NC(=O)CNC(=O)[C@@H](NC(=O)CNC(=O)[C@H](CC(N)=O)NC(=O)[C@H](CCCNC(=N)N)NC(=O)[C@H](Cc1ccc(Cl)cc1)NC(=O)[C@@H](N)CO)C(C)C)[C@@H](C)O)C(=O)N[C@@H](CCCCN)C(=O)N[C@@H](CCCCN)C(=O)N[C@H](C(=O)N[C@@H](CO)C(=O)N[C@@H](Cc1ccccc1)C(=O)N[C@@H](CCC(N)=O)C(=O)N[C@@H](CCCNC(=N)N)C(=O)N[C@@H](C)C(=O)N[C@@H](CCCCN)C(=O)N[C@@H](CO)C(=O)O)[C@@H](C)O` (H-S[Phe(4-Cl)]RNGVGTGMKKTSFQRAKS-OH), the concentration giving a half-maximal response (EC50) at Neuropeptide S receptor was 0.708 nM. In assay [1], the Emax was found to be 298%.

With `CSCC[C@H](NC(=O)CNC(=O)[C@@H](NC(=O)CNC(=O)[C@@H](NC(=O)CNC(=O)[C@H](CC(N)=O)NC(=O)[C@H](CCCNC(=N)N)NC(=O)[C@H](Cc1ccc(F)cc1)NC(=O)[C@@H](N)CO)C(C)C)[C@@H](C)O)C(=O)N[C@@H](CCCCN)C(=O)N[C@@H](CCCCN)C(=O)N[C@H](C(=O)N[C@@H](CO)C(=O)N[C@@H](Cc1ccccc1)C(=O)N[C@@H](CCC(N)=O)C(=O)N[C@@H](CCCNC(=N)N)C(=O)N[C@@H](C)C(=O)N[C@@H](CCCCN)C(=O)N[C@@H](CO)C(=O)O)[C@@H](C)O` (H-S[Phe(4-F)]RNGVGTGMKKTSFQRAKS-OH), the EC50 at Neuropeptide S receptor is 1.1 nM. Further, the Emax in assay [1] came out at 291%.

In the case of `CSCC[C@H](NC(=O)CNC(=O)[C@@H](NC(=O)CNC(=O)[C@@H](NC(=O)CNC(=O)[C@H](CC(N)=O)NC(=O)[C@H](CCCNC(=N)N)NC(=O)[C@H](Cc1ccc(I)cc1)NC(=O)[C@@H](N)CO)C(C)C)[C@@H](C)O)C(=O)N[C@@H](CCCCN)C(=O)N[C@@H](CCCCN)C(=O)N[C@H](C(=O)N[C@@H](CO)C(=O)N[C@@H](Cc1ccccc1)C(=O)N[C@@H](CCC(N)=O)C(=O)N[C@@H](CCCNC(=N)N)C(=O)N[C@@H](C)C(=O)N[C@@H](CCCCN)C(=O)N[C@@H](CO)C(=O)O)[C@@H](C)O` (H-S[Phe(4-I)]RNGVGTGMKKTSFQRAKS-OH), the EC50 on Neuropeptide S receptor was 1.78 nM. In addition, the maximal effect (Emax) in assay [1] came out at 243%.

The values are drawn from ChEMBL document CHEMBL1140728, “Synthesis and biological activity of human neuropeptide S analogues modified in position 2” (J Med Chem, 2008).
